Experimental data collected from several papers.
Lines come from different studies, so protocols differ.
Target: Cyclin-dependent kinase-like 3 (CDKL3, Homo sapiens, UniProt Q8IVW4)

Compound	read-out	method	tested at	remaining binding
C=CC(=O)N1CCC(C(=O)NCC(=O)N2CCN(c3nc(-c4cnc(N)nc4C(F)F)nc(N4CCOCC4)n3)CC2)CC1	binding	competition with immobilised ligand	1 µM	100%
CN(C)c1nccc(-c2cnc3ncccn23)n1	binding	–	1 µM	100%
CNCc1ccccc1-c1csc([C@H](C)Nc2nc(C)nc3cc(OC)c(OC)cc23)c1	cell-free assay	competition with immobilised ligand	1 µM	97%
C[C@@H](c1ccc(-n2cnc3c(N)ncnc32)cc1)N1CCc2nn(C)c(Cc3ccccc3)c2C1=O	binding	competition with immobilised ligand	0.1 µM	95%
O=C(c1ccc(Nc2ncc(Cl)c(-c3ccc(Cl)s3)n2)cc1)N1CCC(N2CCCC2)CC1	binding	competition with immobilised ligand	1 µM	39%
COc1cnc(Nc2cccc(S(N)(=O)=O)c2)nc1N1CCN(c2ccccc2)CC1	binding	competition with immobilised ligand	1 µM	100%
c1cnn2ncc(-c3ccnc(N4CCC45COC5)n3)c2c1	binding	–	1 µM	93%
O=C(NCC1CCOCC1)c1n[nH]cc1NC(=O)c1c(F)cccc1F	binding	competition with immobilised ligand	1 µM	100%
Cc1noc([C@H]2C[C@@H](c3ccc(C(F)(F)F)cc3)CN(C(=O)N3CCS(=O)(=O)C3)C2)n1	binding	competition with immobilised ligand	1 µM	81%
F[C@@H]1CCN(c2nccc(-c3cnn4ncccc34)n2)C1	binding	–	1 µM	100%
Cc1cc(NC(=O)c2cccc(S(F)(F)(F)(F)F)c2)cc(-n2ccn3nc(-c4cccnc4)cc23)c1	cell-free assay	competition with immobilised ligand	1 µM	100%
FC(F)(F)Oc1cccc(-c2cnc3ccc(-c4ccncc4)nn23)c1	cell-free assay	competition with immobilised ligand	5 µM	85%
O=C(NCCCN1CCOCC1)c1ccc(Nc2ncc(Cl)c(-c3ccc(Cl)s3)n2)cc1	binding	competition with immobilised ligand	1 µM	86%
Cn1nc(C(=O)NCc2ccc(C(=O)O)cc2)cc1-c1ccc2[nH]ccc2c1	cell-free assay	competition with immobilised ligand	0.1 µM	100%
N[C@@H]1CCN(c2nccc(-c3cnn4ncccc34)n2)C1	binding	–	1 µM	80%
CN(C)CC#Cc1ccc(OCCCc2sc(N3CCc4cccc(C(=O)Nc5nc6ccccc6s5)c4C3)nc2C(=O)O)c(F)c1	cell-free assay	competition with immobilised ligand	1 µM	100%
C[C@@H]1CCN(c2nccc(-c3cnn4ncccc34)n2)C1	binding	–	1 µM	93%
COc1cnc(Nc2cccc(S(N)(=O)=O)c2)nc1N1CCN(c2ccccc2)C(=O)C1	binding	competition with immobilised ligand	1 µM	99%
CS(=O)(=O)NCC[C@H](NC(=O)c1cncc2c1cnn2-c1ccc(F)cc1)c1ccnc(S(C)(=O)=O)c1	binding	competition with immobilised ligand	1 µM	99%
O=C(c1ccc(Nc2nccc(-c3cc4ccccc4s3)n2)cc1)N1CCC(N2CCCC2)CC1	binding	competition with immobilised ligand	1 µM	58%
